Compound activity from PubChem.
Shown is part of a subset that was picked to be rich in hits.
Lmaj promast = Leishmania major promastigote growth inhibition, primary screen; inhibition, % at 10 µM; Leishmania major promastigotes, resazurin fluorescence viability; 200,000 tested, 9% active; in the data active means inhibition above about 50%;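 further: promastigotes grown with compound for 44 hours at 28 °C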
Lipid droplet = inhibitors of hepatocyte lipid droplet formation, primary screen, imaging, high-throughput imaging, BODIPY stain | AML12 mouse hepatocytes, oleate lipid droplets | inhibition, % at 6.5 µM | 240,000 tested, 0.4% active | AID 1656, 2009;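 active means lipid droplet intensity inhibited by at least 50%, with more than 500 cells counted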
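System: AML12 hepatocytes (mouse). Probe or stimulus: oleic acid at 100 µM to induce lipid droplet formation. Times: overnight treatment with compound plus oleate. Detection: Image-based BODIPY and DAPI two-channel analysis. Evaluation: percent inhibition of filter-corrected integrated lipid droplet intensity per well.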
T cruzi inh = inhibitors of intracellular T. cruzi growth, primary screen, luminescence, NIH3T3 host cells | T. cruzi beta-gal in NIH3T3, 90 h | inhibition, % (test concentration not listed) | 300,000 tested, 1.4% active | AID 1885, 2009;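 active means mean inhibition across valid replicates above about 55%, limit read from the data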;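 further: signal also drops with host cell toxicity which is not excluded here; 0% = plate median of DMSO wells and 100% = zero luminescence signal; higher percent means less beta-gal luminescence so fewer parasites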
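Assay system: NIH/3T3 host cells with β-galactosidase reporter T. cruzi; input: 5,000 host fibroblasts per well; compound: single 50 nL compound addition per well in DMSO; timing: ≥90 h infection period, 3 h prior cell attachment; measured by: GalScreen β-gal luminescence, detergent lysis, 60 min; evaluation: percent inhibition of parasite-derived β-gal signal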
MPTP inh = mitochondrial permeability transition pore inhibitors, primary screen, biochemical, isolated mouse mitochondria, absorbance; Ca2+ swelling absorbance, 30 min; inhibition, % at 10 µM; 360,000 tested, 1.4% active;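 active means inhibition of 50% or more, scaled per plate between neutral and stimulator controls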;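 further: 0% = DMSO wells given calcium and 100% = 1 mM EGTA wells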
DTT redox prof = compounds producing H2O2 with reducing agent – biochemical, NIH compound library profiling, artefact control for MLSCN library redox annotation, primary screen | DTT-dependent redox cycling H2O2, phenol red/HRP absorbance; 100% = 100 µM peroxide control, 0% = buffer | activation, % at 10 µM | 200,000 tested, 0.03% active | AID 878, 2007;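 active means activation of at least 50% relative to the plate's high and low controls in the primary single-dose screen; inactive means activation below 50%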;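 further: compound incubated with DTT at 0.8 mM final as the reducing agent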
* hit, by the source's call.

How did Cc1cccc(NC(=S)NCC23C=CC(O2)C2C(=O)N(c4ccc(Cl)cc4)C(=O)C23)c1 (centres undefined) do in these assays?
Lmaj promast: 53*; Lipid droplet: -4; T cruzi inh: -3; MPTP inh: 7; DTT redox prof: 0

How did CCn1cc(C(=O)Nc2ccc3c(c2)OCCO3)c2cc(OC)c(OC)cc2c1=O do in these assays?
Lmaj promast: 51*; T cruzi inh: -14; MPTP inh: -2; DTT redox prof: -1

How did CCCCC(=O)NNC(=O)N1c2ccccc2Sc2ccccc21 do in these assays?
Lipid droplet: 17; T cruzi inh: 4; MPTP inh: 1

What do the screens show for `COc1ccc(C(=O)NCc2cccnc2)cc1OC`?
Lmaj promast: 3; T cruzi inh: 6; MPTP inh: 1; DTT redox prof: 0

Results for O=[N+]([O-])c1ccccc1/C=N/Nc1nc(N2CCCC2)nc(N2CCCC2)n1 ?
Lmaj promast: 1; Lipid droplet: 3; T cruzi inh: 10; MPTP inh: -1; DTT redox prof: 0

How did CN(c1ccccc1)S(=O)(=O)c1cccc(NC(=O)CCN2C(=O)C3CCCCC3C2=O)c1 (centres undefined) do in these assays?
Lmaj promast: 27; Lipid droplet: 5; T cruzi inh: 8; MPTP inh: 0; DTT redox prof: 0

What do the screens show for `CC(C)CCC1(C)NC(=O)N(CC(=O)c2ccc[nH]2)C1=O` (centres undefined)?
T cruzi inh: 13; MPTP inh: 1

What do the screens show for `Cc1ccc(C)c(N2CCN(CC3CC=CCC3)CC2)c1` (centres undefined)?
Lmaj promast: 87*; Lipid droplet: -11; T cruzi inh: 12; MPTP inh: 2; DTT redox prof: 0

How did COc1ccc(C(=O)OCC(=O)c2ccc[nH]2)c(OC)c1 do in these assays?
MPTP inh: 1

What do the screens show for `COc1cc(C(=O)N2CCN(c3ccccc3)CC2)c([N+](=O)[O-])cc1OC`?
Lmaj promast: -1; Lipid droplet: 8; T cruzi inh: -30; MPTP inh: 2; DTT redox prof: -1

How did CCCNC(=O)CCc1c(C)nc2nc(C)nn2c1C do in these assays?
Lmaj promast: -8; Lipid droplet: 8; T cruzi inh: -2; MPTP inh: 0; DTT redox prof: -1

What do the screens show for `COc1ccc(S(=O)(=O)N(CC(C)C)CC(C)C)c2cccnc12`?
Lmaj promast: 72*; T cruzi inh: -4; MPTP inh: 1; DTT redox prof: -1

What do the screens show for `Cc1cccc(Nc2nc3c(S(=O)(=O)c4ccccc4)nnn3c3ccccc23)c1`?
Lmaj promast: 50*; Lipid droplet: 3; T cruzi inh: -6; MPTP inh: 35; DTT redox prof: 0

Results for Cc1cc(CN(C)Cc2cn(C)nc2-c2ccc(Oc3ccccc3)cc2)on1 ?
Lipid droplet: 12; T cruzi inh: 7; MPTP inh: 10

How did CCOc1ccccc1C(=O)Nc1ccccc1-c1ccccc1 do in these assays?
Lmaj promast: 73*; Lipid droplet: -14; T cruzi inh: 7; MPTP inh: 4; DTT redox prof: 0

How did Cc1noc(C)c1S(=O)(=O)N1CCN(C(c2ccccc2)c2ccc(Cl)cc2)CC1 (centres undefined) do in these assays?
Lmaj promast: 71*; T cruzi inh: 50; MPTP inh: 1; DTT redox prof: 0

What do the screens show for `CN(/N=C/c1cccnc1)c1cnn(-c2ccc(F)c(Cl)c2)c(=O)c1Cl`?
Lmaj promast: 68*; Lipid droplet: 1; T cruzi inh: -1; MPTP inh: 3; DTT redox prof: 1

What do the screens show for `CC(NC(=O)CSc1nnc(-c2cccc(S(=O)(=O)N3CCCCC3)c2)o1)C12CC3CC(CC(C3)C1)C2` (centres undefined)?
Lmaj promast: 96*; Lipid droplet: -1; T cruzi inh: 28; MPTP inh: -2; DTT redox prof: 0

How did O=C(Nc1cccnc1Cl)c1cc([N+](=O)[O-])ccc1Cl do in these assays?
Lmaj promast: 20; Lipid droplet: -2; T cruzi inh: 66*; MPTP inh: 0; DTT redox prof: 4

How did CCOC(=O)C1(CCc2ccccc2)CCN(Cc2cnc(N(C)C)s2)CC1 do in these assays?
Lmaj promast: 11; Lipid droplet: 17; T cruzi inh: 44; MPTP inh: 0; DTT redox prof: 1

Results for Cc1ccc(C)c(NS(=O)(=O)c2cc(C(=O)Nc3cccc(N(C)S(C)(=O)=O)c3)ccc2C)c1 ?
Lmaj promast: 90*; Lipid droplet: -6; T cruzi inh: 18; MPTP inh: 2; DTT redox prof: -3

How did O=C(c1cc(-c2ccccc2)n[nH]1)N1CCc2c([nH]c3ccccc23)C1c1ccccn1 (centres undefined) do in these assays?
Lmaj promast: 86*; Lipid droplet: 28; T cruzi inh: 29; MPTP inh: 0; DTT redox prof: 0

What do the screens show for `OCCCN1CCN(CCCOc2ccccc2-c2ccccc2)CC1`?
Lmaj promast: 93*; Lipid droplet: -19; T cruzi inh: -2; MPTP inh: 1; DTT redox prof: 0

How did COCC1CCN(Cc2cn[nH]c2-c2cc3ccccc3o2)C1 (centres undefined) do in these assays?
Lmaj promast: 12; Lipid droplet: -12; T cruzi inh: 69*; MPTP inh: 0; DTT redox prof: -10

How did CCOC(=O)Cn1nnnc1C(CC)N(Cc1ccccc1)Cc1cc2cc(C)ccc2[nH]c1=O (centres undefined) do in these assays?
Lmaj promast: 97*; Lipid droplet: 0; T cruzi inh: 20; MPTP inh: -3; DTT redox prof: 0

What do the screens show for `CN(C)S(=O)(=O)Nc1ccc(Oc2ccccc2)cc1`?
Lmaj promast: 82*; Lipid droplet: -9; T cruzi inh: 3; MPTP inh: 1; DTT redox prof: 1

Results for COC(=O)C1=C(C)N(Cc2ccco2)C(=O)/C1=C\c1ccc(N(C)C)cc1 ?
Lmaj promast: 42; Lipid droplet: -31; T cruzi inh: 12; MPTP inh: 11; DTT redox prof: 2

What do the screens show for `O=C(CCl)c1ccc2c(c1)CCN2C(=O)C1CC1`?
Lmaj promast: 100*; Lipid droplet: 12; T cruzi inh: 19; DTT redox prof: -1

What do the screens show for `COc1cccc(CNC(=O)C2CCN(c3nnc(N4CCCC4=O)s3)CC2)c1`?
Lipid droplet: 6; T cruzi inh: 6; MPTP inh: -1

How did Cc1nc(Nc2ccc(Cl)cc2)c2nnn(Cc3ccccc3)c2n1 do in these assays?
Lmaj promast: -7; Lipid droplet: 2; T cruzi inh: 17; MPTP inh: -2; DTT redox prof: 0

What do the screens show for `COc1ccc(OC)c(C(=O)c2c(C)oc3cc([N+](=O)[O-])c(O)c([N+](=O)[O-])c23)c1`?
Lipid droplet: 7; T cruzi inh: 9; MPTP inh: 2

Results for COc1ccc(C(CC(=O)c2ccc(O)cc2)S(=O)(=O)c2ccc(C)cc2)cc1 (centres undefined) ?
Lmaj promast: 91*; T cruzi inh: -12; MPTP inh: 5; DTT redox prof: 1

How did CCOC(=O)C1=C(C)Nc2nc(=S)[nH]n2C1c1ccc(Cl)cc1 (centres undefined) do in these assays?
Lmaj promast: 94*; T cruzi inh: 12; MPTP inh: -1; DTT redox prof: 1
